From ChEMBL document CHEMBL5390275, “Molecular Graph-Based Deep Learning Algorithm Facilitates an Imaging-Based Strategy for Rapid Discovery of Small Molecules Modulating Biomolecular Condensates” (J Med Chem, 2023)
The source made the active and inactive calls. The calls are words filed in the database; no cut-off is given here.

Key:
DLD-1 [1] = test: Inhibition of sodium arsenite induced stress granule formation in human DLD-1 cells at 10 uM incubated for 24 hrs followed by sodium arsenite stimulation for 1 hr by G3BP1 staining based immunostaining analysis; assay type: functional, cell-based
In short: (§1)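 DLD1 cells on glass-bottom plates treated with compound at 10uM for 24 h, then 250uM sodium arsenite for 1 h; DMSO control. Fixed in 4% PFA 10 min RT, permeabilized, blocked (5% BSA, 0.1% Triton X-100), stained with anti-G3BP1 and anti-NPM1 (1:100, 1 h RT), secondaries 1:1000 30 min, DAPI; spinning-disc confocal max-projection images analysed.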

[2] = molecular target: TAR DNA-binding protein 43 (Homo sapiens) (UniProt Q13148); test: Inhibition of human TDP-43 in human SH-SY5Y cells assessed a splicing changes in normal STMN2 mRNA at 10 uM incubated for 24 hrs by qPCR analysis; assay type: cell-based
TAR DNA-binding protein 43 (Homo sapiens), sequence (Q13148 whole entry, canonical isoform): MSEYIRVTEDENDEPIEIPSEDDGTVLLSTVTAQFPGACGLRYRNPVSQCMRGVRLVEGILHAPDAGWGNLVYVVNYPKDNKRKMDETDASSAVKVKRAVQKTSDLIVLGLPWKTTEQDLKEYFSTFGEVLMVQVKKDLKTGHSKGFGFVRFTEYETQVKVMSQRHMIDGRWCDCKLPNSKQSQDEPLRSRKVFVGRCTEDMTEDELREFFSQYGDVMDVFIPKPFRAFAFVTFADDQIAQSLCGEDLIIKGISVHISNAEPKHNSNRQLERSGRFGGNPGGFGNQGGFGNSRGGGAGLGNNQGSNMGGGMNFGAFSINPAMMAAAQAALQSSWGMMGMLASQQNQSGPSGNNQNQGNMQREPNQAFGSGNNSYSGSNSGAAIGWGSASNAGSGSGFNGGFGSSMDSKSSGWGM
In short: (§2)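 SH-SY5Y neuron-like cells (DMEM/F12, 10% FBS) given compound at 10uM final for 24 h; total RNA then harvested and normal and cryptic spliced STMN2 mRNA quantified by real-time PCR.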

[3] = tested on: TAR DNA-binding protein 43 (Homo sapiens), Q13148 [K181E]; test: Inhibition of doxycycline induced TDP-43 K181E mutant anisosomes formation in human U2OS cells expressing ALS-causing TDP-43 K181E mutant anisosomes assessed as change in TDP-43 droplets morphology at 1 to 10 uM incubated for 24 hrs by fluorescence imaging analysis; assay type: cell-based; conditions: dose 1-10 µM
TAR DNA-binding protein 43 (Homo sapiens), Q13148 [K181E], sequence (Q13148 whole entry K181E): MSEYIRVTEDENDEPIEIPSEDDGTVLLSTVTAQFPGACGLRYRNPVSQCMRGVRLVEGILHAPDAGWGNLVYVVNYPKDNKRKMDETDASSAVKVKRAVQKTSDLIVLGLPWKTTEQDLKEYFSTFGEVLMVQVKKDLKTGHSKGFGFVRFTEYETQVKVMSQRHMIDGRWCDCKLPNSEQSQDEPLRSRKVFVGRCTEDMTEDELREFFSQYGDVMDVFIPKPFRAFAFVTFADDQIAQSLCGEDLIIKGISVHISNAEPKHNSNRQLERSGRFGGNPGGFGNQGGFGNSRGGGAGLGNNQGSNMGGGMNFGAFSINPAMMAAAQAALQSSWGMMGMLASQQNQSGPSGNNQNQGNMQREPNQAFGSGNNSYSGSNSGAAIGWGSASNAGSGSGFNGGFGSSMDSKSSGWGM
In short: (§3)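 U2OS cells stably expressing inducible TDP-43 K181E or NCOR2 anisosomes, treated with compound for 24 h (10uM, or a concentration series), then fixed and imaged; fraction of demixing cells quantified from fluorescent images.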

[4] = molecular target: Nuclear receptor corepressor 2 (Homo sapiens) (UniProt Q9Y618); test: Inhibition of doxycycline induced NCOR2 anisosomes formation in human U2OS cells expressing ALS-causing NCOR2 anisosomes assessed as change in NCOR2 droplets morphology at 10 uM incubated for 24 hrs by fluorescence imaging analysis; assay type: cell-based; in short: as §3
Nuclear receptor corepressor 2 (Homo sapiens), sequence (Q9Y618 whole entry): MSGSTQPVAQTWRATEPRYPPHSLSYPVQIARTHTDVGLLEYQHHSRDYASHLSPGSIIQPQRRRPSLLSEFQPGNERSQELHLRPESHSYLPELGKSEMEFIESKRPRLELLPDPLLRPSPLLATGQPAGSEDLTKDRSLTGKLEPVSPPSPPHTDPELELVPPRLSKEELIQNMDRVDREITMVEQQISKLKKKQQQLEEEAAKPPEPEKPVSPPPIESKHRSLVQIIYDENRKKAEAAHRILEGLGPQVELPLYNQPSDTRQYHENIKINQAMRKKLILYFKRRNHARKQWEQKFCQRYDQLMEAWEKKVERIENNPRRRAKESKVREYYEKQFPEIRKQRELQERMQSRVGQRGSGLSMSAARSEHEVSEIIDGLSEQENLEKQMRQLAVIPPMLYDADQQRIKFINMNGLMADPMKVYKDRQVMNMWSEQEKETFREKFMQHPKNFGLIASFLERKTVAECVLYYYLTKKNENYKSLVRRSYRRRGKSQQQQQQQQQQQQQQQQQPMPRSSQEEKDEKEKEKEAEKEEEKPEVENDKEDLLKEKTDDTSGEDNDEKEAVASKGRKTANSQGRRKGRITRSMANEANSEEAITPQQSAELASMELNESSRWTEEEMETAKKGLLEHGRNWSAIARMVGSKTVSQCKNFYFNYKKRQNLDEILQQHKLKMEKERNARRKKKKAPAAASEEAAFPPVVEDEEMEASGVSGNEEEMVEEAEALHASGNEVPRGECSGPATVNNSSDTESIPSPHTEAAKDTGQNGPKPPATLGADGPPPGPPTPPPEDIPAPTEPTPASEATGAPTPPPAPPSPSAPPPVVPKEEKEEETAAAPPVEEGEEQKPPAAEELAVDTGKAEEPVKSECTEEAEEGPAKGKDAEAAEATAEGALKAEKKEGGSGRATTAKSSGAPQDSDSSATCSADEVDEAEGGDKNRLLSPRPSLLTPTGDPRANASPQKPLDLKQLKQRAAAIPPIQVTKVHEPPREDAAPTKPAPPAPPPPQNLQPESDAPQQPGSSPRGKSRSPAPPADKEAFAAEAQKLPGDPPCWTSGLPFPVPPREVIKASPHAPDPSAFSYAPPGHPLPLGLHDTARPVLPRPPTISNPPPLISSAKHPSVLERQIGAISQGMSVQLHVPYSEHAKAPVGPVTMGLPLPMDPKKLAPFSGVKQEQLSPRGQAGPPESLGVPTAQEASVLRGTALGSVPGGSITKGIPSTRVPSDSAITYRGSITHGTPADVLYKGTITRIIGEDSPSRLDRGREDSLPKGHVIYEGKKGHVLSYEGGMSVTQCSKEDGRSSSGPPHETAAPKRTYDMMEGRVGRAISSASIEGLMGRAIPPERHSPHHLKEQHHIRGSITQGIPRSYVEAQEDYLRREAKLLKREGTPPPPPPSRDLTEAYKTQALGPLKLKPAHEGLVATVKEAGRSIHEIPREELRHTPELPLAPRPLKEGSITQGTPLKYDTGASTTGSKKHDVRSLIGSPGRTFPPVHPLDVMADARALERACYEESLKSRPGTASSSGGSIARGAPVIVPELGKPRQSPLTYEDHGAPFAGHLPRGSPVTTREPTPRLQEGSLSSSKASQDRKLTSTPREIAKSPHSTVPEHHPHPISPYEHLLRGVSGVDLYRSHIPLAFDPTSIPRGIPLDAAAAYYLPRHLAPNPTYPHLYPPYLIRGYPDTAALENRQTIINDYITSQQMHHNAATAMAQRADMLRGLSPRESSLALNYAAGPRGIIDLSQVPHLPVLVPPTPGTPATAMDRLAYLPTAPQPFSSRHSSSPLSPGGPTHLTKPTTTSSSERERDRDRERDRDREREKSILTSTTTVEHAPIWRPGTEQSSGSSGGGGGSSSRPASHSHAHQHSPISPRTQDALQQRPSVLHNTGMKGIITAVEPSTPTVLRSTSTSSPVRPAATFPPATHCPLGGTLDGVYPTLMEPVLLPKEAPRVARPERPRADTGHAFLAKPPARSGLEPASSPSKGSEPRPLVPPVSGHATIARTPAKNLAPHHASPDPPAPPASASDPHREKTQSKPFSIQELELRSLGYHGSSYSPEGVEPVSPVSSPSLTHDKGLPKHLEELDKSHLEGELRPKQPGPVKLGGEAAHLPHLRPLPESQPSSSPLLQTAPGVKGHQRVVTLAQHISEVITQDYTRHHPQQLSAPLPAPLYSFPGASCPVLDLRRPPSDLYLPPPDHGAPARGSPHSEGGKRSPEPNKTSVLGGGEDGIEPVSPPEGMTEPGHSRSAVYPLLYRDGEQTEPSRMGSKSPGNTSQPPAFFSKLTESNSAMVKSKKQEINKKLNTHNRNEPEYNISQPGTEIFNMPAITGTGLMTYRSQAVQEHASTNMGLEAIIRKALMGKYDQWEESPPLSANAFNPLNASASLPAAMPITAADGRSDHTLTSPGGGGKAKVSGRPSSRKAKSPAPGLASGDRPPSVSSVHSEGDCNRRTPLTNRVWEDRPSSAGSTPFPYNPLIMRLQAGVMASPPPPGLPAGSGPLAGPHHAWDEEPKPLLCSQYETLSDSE

DLD-1 [5] = test: Inhibition of doxycycline induced TDP-43 2KQ mutant anisosomes formation in human DLD-1 cells expressing TDP-43 2KQ mutant anisosomes at 10 uM incubated for 24 hrs by fluorescence imaging analysis; assay type: cell-based
In short: (§4)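 Stable lentivirally transduced DLD1 (single-cell clones sorted by fluorescence) or U2OS lines expressing inducible TDP-43 anisosomes; plated 4000 cells/well, overnight, then compound 24 h; cells fixed, fluorescent anisosomes imaged on ImageExpress HTai and anisosome number per cell quantified.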

U2OS = test: Inhibition of doxycycline induced TDP-43 2KQ mutant anisosomes formation in human U2OS cells expressing TDP-43 2KQ mutant anisosomes at 10 uM incubated for 24 hrs by fluorescence imaging analysis; assay type: cell-based; in short: as §4
SH-SY5Y = test: Inhibition of TDP-43 2KQ mutant in human SH-SY5Y cells assessed a splicing changes in cryptic STMN2 mRNA at 10 uM incubated for 24 hrs by qPCR analysis; assay type: cell-based; in short: as §2
DLD-1 [6] = test: Inhibition of sodium arsenite stimulated human DLD-1 cells assessed as change in nucleolus morphology at 10 uM incubated for 24 hrs followed by sodium arsenite stimulation for 1 hr by NPM1 staining based immunostaining analysis; assay type: functional, cell-based; in short: as §1

| inhibition [2] | inhibition [3] | inhibition [4] | SMILES | inhibition (DLD-1 [1]) | inhibition (DLD-1 [5]) | inhibition (U2OS) | inhibition (SH-SY5Y) | inhibition (DLD-1 [6]) |
| --- | --- | --- | --- | --- | --- | --- | --- | --- |
| inactive | – | – | COc1ccc(S(=O)(=O)NCC(c2ccco2)S(=O)(=O)c2cccs2)cc1F (centres undefined) | inactive | – | – | – | – |
| inactive | – | – | Cc1ccc(CCNc2ncnc3onc(C)c23)cc1 | inactive | inactive | inactive | Active | – |
| inactive | Active | Active | C=C1C(=O)O[C@H]2C3=C(C)CCC[C@]3(C)C(=O)C[C@@H]12 | Active | Active | Active | – | Active |

The next lines start with the compound.

| SMILES | inhibition [2] | inhibition [3] | inhibition [4] | inhibition (DLD-1 [1]) | inhibition (DLD-1 [5]) | inhibition (U2OS) | inhibition (SH-SY5Y) | inhibition (DLD-1 [6]) |
| --- | --- | --- | --- | --- | --- | --- | --- | --- |
| COc1ccc(NC(=O)Cn2c(SCc3ccc(F)cc3)nc3cccnc32)cc1OC | inactive | inactive | Active | inactive | – | – | – | – |
| COc1ccc2[nH]c(=O)c3c(c2c1)OC(C)(C)C=C3 | inactive | Dose-Dependent Effect | inactive | inactive | Active | Active | – | – |
